The nature of series [1]: Partition coefficient (logP). The class given is physicochemical. The note with it: octanol/water. In outline:
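Partitioning measured between n-octanol and water.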

Series [2] in a line: Ability to inhibit the Mitochondrial cytochrome c Oxidase in isolated mitochondrial suspensions from R3230AC rat mammary adenocarcinomas. On the set-up: concentration or dose not given beside the values. The note with it: concentration not given here. The method, boiled down:
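Mitochondria isolated from subcutaneously transplanted R3230AC tumors in female Fischer 344 rats and stored at -70 °C. They were diluted in sucrose/KCl buffer (pH 7.4) to give a 0.45-0.60/min absorbance change of cytochrome c at 550 nm. Dye (10 μM) was added for 5 min in the dark at room temperature, then mitochondria were pelleted and resuspended. Samples were matched by absorbance (~1.5 OD) and irradiated with 375–800 nm light. The initial inhibition rate was taken over the first 5 min of exposure.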

The molecule `CC(C)(C)C1=CC(=C/C=C/c2cc(C(C)(C)C)[te+]c(C(C)(C)C)c2)C=C(C(C)(C)C)O1` came in with a log partition coefficient (logP) in series [1] of 2.41. Besides, the inhibition in series [2] stood at 10.9%.

On to `CC(C)(C)C1=CC(=C/C=C/c2cc(C(C)(C)C)[te+]c(C(C)(C)C)c2)C=C(C(C)(C)C)[Te]1`, for which, in series [1], the logP was found to be 2.02.

In series [1], `CC(C)(C)C1=CC(=C/C=C/c2cc(C(C)(C)C)[se+]c(C(C)(C)C)c2)C=C(C(C)(C)C)[Se]1` had a logP of 1.92. Moreover, the inhibition in series [2] was 4.2%.

The molecule `CC(C)(C)C1=CC(=C/C=C/c2cc(C(C)(C)C)[se+]c(C(C)(C)C)c2)C=C(C(C)(C)C)S1` showed a lipophilicity (logP) in series [1] of 2.39. In addition, in series [2], the inhibition came out at 4.05%.

Consider `CC(C)(C)C1=CC(=C/C=C/c2cc(C(C)(C)C)[o+]c(C(C)(C)C)c2)C=C(C(C)(C)C)O1`, for which, in series [1], the lipophilicity (logP) came to 2.51. This molecule also registered an inhibition in series [2] of 0%.

For `CC(C)(C)C1=CC(=C/C=C/c2cc(C(C)(C)C)[se+]c(C(C)(C)C)c2)C=C(C(C)(C)C)O1`, the inhibition in series [2] was 2.55%.

The molecule `CC(C)(C)C1=CC(=C/C=C/c2cc(C(C)(C)C)[s+]c(C(C)(C)C)c2)C=C(C(C)(C)C)S1` returned a log partition coefficient (logP) in series [1] of 1.97. In addition, in series [2], the inhibition was found to be 0.045%.

In series [1], `CC(C)(C)C1=CC(=C/C=C/c2cc(C(C)(C)C)[te+]c(C(C)(C)C)c2)C=C(C(C)(C)C)[Se]1` gave a logP of 2.41. Besides, in series [2], the inhibition amounted to 3%.

In series [2], `CC(C)(C)C1=CC(=C/C=C/c2cc(C(C)(C)C)[s+]c(C(C)(C)C)c2)C=C(C(C)(C)C)O1` showed an inhibition of 0.03%.

The record behind these values is ChEMBL document CHEMBL1124734, “Chalcogenapyrylium dyes as photochemotherapeutic agents. 2. Tumor uptake, mitochondrial targeting, and singlet-oxygen-induced inhibition of cytochrome c oxidase” (J Med Chem, 1990).
